Calls of active or inactive are those of the source. The rule behind the calls is not given here.
Columns and labels:
[1] = molecular target: T1, Mitogen-activated protein kinase kinase kinase kinase 2 (Homo sapiens, UniProt Q12851); assay: Inhibition of GCK (unknown origin) by radiometric biochemical kinase assay
T1 sequence (Q12851 whole entry): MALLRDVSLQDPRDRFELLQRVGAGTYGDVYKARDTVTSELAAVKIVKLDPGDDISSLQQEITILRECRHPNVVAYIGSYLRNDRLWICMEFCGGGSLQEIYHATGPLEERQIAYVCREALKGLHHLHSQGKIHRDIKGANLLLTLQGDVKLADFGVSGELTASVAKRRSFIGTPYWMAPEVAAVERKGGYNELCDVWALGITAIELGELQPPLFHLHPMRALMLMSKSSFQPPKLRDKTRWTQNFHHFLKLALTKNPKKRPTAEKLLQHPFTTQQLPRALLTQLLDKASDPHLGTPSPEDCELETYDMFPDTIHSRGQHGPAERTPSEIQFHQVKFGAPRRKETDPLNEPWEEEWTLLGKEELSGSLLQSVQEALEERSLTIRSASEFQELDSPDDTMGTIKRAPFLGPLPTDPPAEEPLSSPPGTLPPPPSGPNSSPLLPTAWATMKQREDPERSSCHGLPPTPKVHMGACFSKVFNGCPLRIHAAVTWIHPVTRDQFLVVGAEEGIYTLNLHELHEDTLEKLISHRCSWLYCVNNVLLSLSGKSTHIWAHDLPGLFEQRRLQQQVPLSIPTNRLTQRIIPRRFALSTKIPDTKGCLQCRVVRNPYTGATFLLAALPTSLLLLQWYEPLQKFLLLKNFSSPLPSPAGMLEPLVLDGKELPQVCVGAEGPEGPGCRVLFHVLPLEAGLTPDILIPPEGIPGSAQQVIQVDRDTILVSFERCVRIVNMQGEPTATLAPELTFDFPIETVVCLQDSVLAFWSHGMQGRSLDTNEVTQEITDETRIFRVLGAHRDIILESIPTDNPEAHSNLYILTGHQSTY

[2] = molecular target: T2, Mitogen-activated protein kinase kinase kinase kinase 2 (Mus musculus) (UniProt Q61161); assay: Inhibition of GCK in mouse BA/F3 cells harboring NRAS-G12D mutant assessed as reduction in JNK phosphorylation at T183/Y185 at 1 uM after 2 hrs by Western blot analysis; type: cell-based
T2 sequence (whole entry): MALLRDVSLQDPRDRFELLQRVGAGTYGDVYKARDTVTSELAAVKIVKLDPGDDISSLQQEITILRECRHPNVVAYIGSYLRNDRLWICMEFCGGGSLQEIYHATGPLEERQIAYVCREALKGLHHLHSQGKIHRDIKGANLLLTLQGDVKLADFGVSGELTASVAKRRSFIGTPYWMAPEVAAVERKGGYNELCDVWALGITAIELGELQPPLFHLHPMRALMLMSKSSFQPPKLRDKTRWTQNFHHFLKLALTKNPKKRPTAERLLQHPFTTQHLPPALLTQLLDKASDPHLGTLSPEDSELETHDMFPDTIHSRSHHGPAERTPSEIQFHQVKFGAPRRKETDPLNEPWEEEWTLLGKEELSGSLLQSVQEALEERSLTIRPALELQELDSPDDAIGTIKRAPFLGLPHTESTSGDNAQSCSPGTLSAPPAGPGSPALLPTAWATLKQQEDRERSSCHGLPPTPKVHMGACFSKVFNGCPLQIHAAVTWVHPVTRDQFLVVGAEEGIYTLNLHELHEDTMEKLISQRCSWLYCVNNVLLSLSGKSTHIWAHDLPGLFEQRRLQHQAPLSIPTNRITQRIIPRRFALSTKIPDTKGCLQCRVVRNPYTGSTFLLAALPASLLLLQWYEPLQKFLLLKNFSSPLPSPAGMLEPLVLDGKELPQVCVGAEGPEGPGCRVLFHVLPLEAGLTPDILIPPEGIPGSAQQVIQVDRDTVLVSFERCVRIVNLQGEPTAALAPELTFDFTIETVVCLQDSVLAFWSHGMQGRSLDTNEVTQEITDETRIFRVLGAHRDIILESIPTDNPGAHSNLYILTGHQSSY
Method in brief: (§1)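 Ba/F3-NRAS-G12D or OCI-AML3 cells exposed 2 h to compounds (1 µM, or a dose series in OCI-AML3); phospho-p70S6K1, phospho-AKT S473, phospho-JNK and phospho-p38 assessed by western blot, actin as loading control.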

[3] = species on record: Mus musculus; assay: Inhibition of ACK1/GCK in mouse BA/F3 cells assessed as reduction in NRAS-G12D mutant-mediated cell proliferation after 72 hrs by celltiter-glo assay; type: cell-based
[4] = Metabolic stability in human liver microsomes assessed as compound remaining at 1 uM after 30 mins; type: ADME, microsome; conditions: read-out: Stability
[5] = Growth inhibition of parental human U937 cells after 72 hrs by celltiter-glo assay; type: cell-based, U-937
[6] = molecular target: T2, Mitogen-activated protein kinase kinase kinase kinase 2 (Mus musculus); assay: Inhibition of GCK in mouse BA/F3 cells harboring NRAS-G12D mutant assessed as reduction in p38 phosphorylation at Thr180/Tyr182 at 1 uM after 2 hrs by Western blot analysis; type: cell-based; method in brief: as §1
[7] = molecular target: Activated CDC42 kinase 1 (Mus musculus) (UniProt O54967); assay: Inhibition of ACK1 in mouse BA/F3 cells harboring NRAS-G12D mutant assessed as reduction in AKT phosphorylation at S473 at 1 uM after 2 hrs by Western blot analysis; type: cell-based; method in brief: as §1
[8] = molecular target: T3, Activated CDC42 kinase 1 (Homo sapiens, UniProt Q07912); assay: Inhibition of ACK1 in human OCI-AML3 cells harboring NRAS Q61L mutant assessed as reduction in P70S6K1 phosphorylation at Thr421/Ser424 at 1 uM after 2 hrs by Western blot analysis; type: cell-based; method in brief: as §1
[9] = molecular target: CYP2C9 (Homo sapiens, UniProt P11712); assay: Inhibition of CYP2C9 (unknown origin) assessed as activity remaining at 10 uM relative to control; type: ADME; conditions: read-out: Activity
[10] = system: OCI-AML-3; assay: Inhibition of anchorage-independent cell growth in human OCI-AML3 cells harboring NRAS Q61L mutant assessed as reduction in colony number at 0.1 to 1 uM after 14 days by iodonitrotetrazolium chloride staining-based soft agar assay; type: functional
Method in brief: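 OCI-AML3 cells embedded in 0.7% low-melting agar, incubated 2 weeks with compound at 0.1 or 1 µM; colony number and colony size per well measured by automated image analysis; n = 3 per condition, SD, one-way ANOVA.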

[11] = system: OCI-AML-3; assay: Induction of apoptosis in human OCI-AML3 cells harboring NRAS Q61L mutant assessed as increase in cleaved caspase-3 levels at 1 uM after 24 hrs by Western blot analysis; type: functional, cell-based
Method in brief: (§2)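 Cells treated 24 h with indicated concentrations (1 µM; 5 µM also used in Ba/F3-NRAS-G12D); cleaved PARP, cleaved caspase 3, bcl-2 and MCL1 detected by western blot with actin as loading control.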

[12] = molecular target: T3, Activated CDC42 kinase 1; assay: Inhibition of ACK1 in human OCI-AML3 cells harboring NRAS Q61L mutant assessed as reduction in P70S6K1 phosphorylation at Thr421/Ser424 after 2 hrs by Western blot analysis; type: cell-based; method in brief: as §1
[13] = system: OCI-AML-3; assay: Induction of apoptosis in human OCI-AML3 cells harboring NRAS Q61L mutant assessed as decrease in bcl2 levels at 1 uM after 24 hrs by Western blot analysis; type: functional, cell-based; method in brief: as §2

T3 sequence (Q07912 whole entry, looked up): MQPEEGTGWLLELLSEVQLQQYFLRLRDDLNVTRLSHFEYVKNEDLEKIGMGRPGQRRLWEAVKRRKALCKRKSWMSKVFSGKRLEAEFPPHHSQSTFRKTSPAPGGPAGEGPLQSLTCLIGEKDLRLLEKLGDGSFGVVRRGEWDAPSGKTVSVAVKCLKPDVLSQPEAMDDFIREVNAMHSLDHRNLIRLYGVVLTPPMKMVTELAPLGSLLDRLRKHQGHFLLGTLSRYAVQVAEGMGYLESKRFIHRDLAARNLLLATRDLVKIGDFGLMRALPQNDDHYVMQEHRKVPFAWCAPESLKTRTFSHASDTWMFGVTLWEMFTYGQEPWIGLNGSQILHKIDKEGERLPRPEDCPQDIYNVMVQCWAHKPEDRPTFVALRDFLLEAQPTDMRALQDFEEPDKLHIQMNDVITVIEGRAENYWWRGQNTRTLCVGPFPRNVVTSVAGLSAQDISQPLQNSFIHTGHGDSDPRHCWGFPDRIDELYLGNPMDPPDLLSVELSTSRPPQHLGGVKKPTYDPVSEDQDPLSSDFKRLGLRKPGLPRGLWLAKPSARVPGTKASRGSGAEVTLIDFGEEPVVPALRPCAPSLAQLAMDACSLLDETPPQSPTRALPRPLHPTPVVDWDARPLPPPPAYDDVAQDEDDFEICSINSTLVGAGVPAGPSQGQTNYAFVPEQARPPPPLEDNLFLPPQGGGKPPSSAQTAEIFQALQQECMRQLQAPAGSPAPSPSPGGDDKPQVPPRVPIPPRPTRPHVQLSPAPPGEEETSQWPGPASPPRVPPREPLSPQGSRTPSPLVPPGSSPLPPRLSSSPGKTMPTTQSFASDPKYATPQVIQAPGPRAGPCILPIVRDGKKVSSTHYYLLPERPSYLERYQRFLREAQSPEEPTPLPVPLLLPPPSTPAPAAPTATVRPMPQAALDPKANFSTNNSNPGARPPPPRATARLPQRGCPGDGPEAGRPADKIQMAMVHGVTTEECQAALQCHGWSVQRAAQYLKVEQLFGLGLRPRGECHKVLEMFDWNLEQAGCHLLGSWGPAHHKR
Chain of CYP2C9 (P11712 whole entry): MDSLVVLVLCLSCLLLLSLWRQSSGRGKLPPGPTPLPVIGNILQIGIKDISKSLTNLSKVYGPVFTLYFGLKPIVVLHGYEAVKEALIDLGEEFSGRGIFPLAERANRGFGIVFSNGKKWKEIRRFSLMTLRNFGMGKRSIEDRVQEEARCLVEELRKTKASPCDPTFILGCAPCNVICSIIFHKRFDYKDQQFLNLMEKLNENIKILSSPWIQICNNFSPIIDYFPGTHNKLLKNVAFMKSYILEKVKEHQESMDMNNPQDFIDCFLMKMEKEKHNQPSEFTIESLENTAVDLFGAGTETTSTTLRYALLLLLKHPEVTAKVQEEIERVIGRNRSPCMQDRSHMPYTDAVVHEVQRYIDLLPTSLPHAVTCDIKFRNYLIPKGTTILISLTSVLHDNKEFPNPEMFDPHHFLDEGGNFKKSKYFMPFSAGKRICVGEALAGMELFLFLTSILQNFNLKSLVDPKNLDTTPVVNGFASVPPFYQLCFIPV
Chain of Activated CDC42 kinase 1 (Mus musculus) (O54967 whole entry): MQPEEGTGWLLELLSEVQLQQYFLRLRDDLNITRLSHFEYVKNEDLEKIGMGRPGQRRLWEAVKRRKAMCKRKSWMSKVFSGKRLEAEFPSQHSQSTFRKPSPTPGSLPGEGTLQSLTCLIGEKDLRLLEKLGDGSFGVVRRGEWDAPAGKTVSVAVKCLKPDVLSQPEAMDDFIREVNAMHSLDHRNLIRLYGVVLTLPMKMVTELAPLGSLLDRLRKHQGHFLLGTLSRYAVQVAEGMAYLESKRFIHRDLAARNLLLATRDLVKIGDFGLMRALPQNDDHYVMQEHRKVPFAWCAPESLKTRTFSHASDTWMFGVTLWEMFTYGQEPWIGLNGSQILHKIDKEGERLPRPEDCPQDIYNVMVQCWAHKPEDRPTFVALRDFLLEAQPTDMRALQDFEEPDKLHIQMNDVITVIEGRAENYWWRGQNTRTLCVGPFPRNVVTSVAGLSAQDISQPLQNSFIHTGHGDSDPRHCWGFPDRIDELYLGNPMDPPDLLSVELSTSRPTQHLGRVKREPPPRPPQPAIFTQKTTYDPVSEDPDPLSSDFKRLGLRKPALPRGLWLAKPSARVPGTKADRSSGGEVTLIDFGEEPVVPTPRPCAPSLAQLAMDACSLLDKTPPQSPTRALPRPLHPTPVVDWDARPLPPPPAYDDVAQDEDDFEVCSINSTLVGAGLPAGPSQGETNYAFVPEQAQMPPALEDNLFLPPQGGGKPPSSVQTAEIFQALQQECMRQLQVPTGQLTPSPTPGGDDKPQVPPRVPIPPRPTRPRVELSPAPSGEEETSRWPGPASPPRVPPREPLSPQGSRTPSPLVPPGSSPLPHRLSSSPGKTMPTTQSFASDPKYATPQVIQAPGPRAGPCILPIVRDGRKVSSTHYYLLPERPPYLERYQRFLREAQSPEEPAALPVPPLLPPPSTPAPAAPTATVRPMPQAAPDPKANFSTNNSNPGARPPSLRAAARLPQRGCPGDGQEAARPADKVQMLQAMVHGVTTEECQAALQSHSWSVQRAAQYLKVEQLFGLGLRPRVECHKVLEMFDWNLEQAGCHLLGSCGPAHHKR

Row | Structure (SMILES) | IC50 [1] | reduction in JNK phosphorylation (active/inactive call) [2] | remaining at 0.5 h, 1 µM [4] | reduction in p38 phosphorylation (qualitative call) [6] | reduction in AKT S473 phosphorylation (qualitative) [7] | inhibition [8] | activity at 10 µM [9] | GI50 [3] | GI50 at 72 h [5] | growth inhibition (GI) [10] | Activity [11] | inhibition [12] | Activity [13]
1 | Cc1ccc(Nc2ncc3c(n2)N(C)C(=O)N(c2cc(NC(=O)c4ccc(CN5CCC(N(C)C)C5)c(C(F)(F)F)c4)ccc2C)C3)cn1 (stereo not given) | 2 nM | Active | 57.5% | Active | Active | Active | 55.1% | 23 nM | 1970 nM | Active | – | – | –
2 | Cc1cc(Nc2ncc3c(n2)N(C)C(=O)N(c2cc(NC(=O)c4cccc(C(F)(F)F)c4)ccc2C)C3)n(C)n1 | 5 nM | Active | 69.2% | Active | Active | Active | 38.3% | 129 nM | 2460 nM | – | – | – | –
3 | Cc1ccc(NC(=O)c2cccc(C(F)(F)F)c2)cc1N1Cc2cnc(N)nc2N(C)C1=O | 28 nM | Active | 84.4% | Active | Active | Active | 68.1% | 223 nM | 4970 nM | Active | Active | Dose-dependent effect | Active

The remaining compounds from weak to strong by IC50 [1], led by results:

Row | IC50 [1] | reduction in JNK phosphorylation (active/inactive call) [2] | remaining at 0.5 h, 1 µM [4] | reduction in p38 phosphorylation (qualitative call) [6] | reduction in AKT S473 phosphorylation (qualitative) [7] | inhibition [8] | activity at 10 µM [9] | Structure (SMILES) | GI50 [3] | GI50 at 72 h [5] | growth inhibition (GI) [10] | Activity [11] | inhibition [12] | Activity [13]
4 | 2 nM | Active | 24.6% | Active | Active | Active | 29% | CCN1CCN(C(=O)c2ccc(Nc3ncc4c(n3)N(C)C(=O)N(c3cc(NC(=O)c5cccc(C(F)(F)F)c5)ccc3C)C4)cn2)CC1 | 107 nM | 6480 nM | – | – | – | –
5 | 1 nM | – | 47.3% | – | – | – | 15.6% | CC(=O)N1CCN(c2ccc(Nc3ncc4c(n3)N(C)C(=O)N(c3cc(NC(=O)c5cccc(C(F)(F)F)c5)ccc3C)C4)cn2)CC1 | 59 nM | 2480 nM | Active | Active | Dose-dependent effect | Active

From ChEMBL document CHEMBL4196175, “First SAR Study for Overriding NRAS Mutant Driven Acute Myeloid Leukemia” (J Med Chem, 2018)
